Bioassay records from PubChem BioAssay.
A selection: hits, their analogues and other compounds. The true share with any hit is near 2.3%.
PGC1a acetyl inh: modulators of PGC1a acetylation | U2OS PGC1a acetylation, AlphaScreen anti-acetyl-lysine; with virally co-expressed GCN5 acetyltransferase | inhibition, % at 15.6 µM | 0.17% of 350,000 active | AID 651687;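 active = every replicate shows inhibition of at least 40%; inconclusive = mean inhibition at least 40% but some replicate below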
FN deposition inh: fibronectin deposition inhibition | AH1F fibroblasts, Alexa488-fibronectin deposition fluorescence, overnight | inhibition, % at 12.6 µM | 0.086% of 350,000 active | AID 743247;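 active = mean inhibition across replicates of 30% or more, regardless of how many single replicates reach that level; inconclusive = mean under 30% yet at least half of replicates reach 30%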
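Schedule: 1 h cell adhesion before compound, then overnight fibronectin incubation; test system: AH1F fibroblast monolayer depositing Alexa488-labelled fibronectin into matrix; quantity: 10000 AH1F cells per well; probe or stimulus: fluorescent fibronectin at 24 nM final; signal: fluorescence, ex 485 nm, em 525 nm; evaluation: percent inhibition as loss of matrix-bound fibronectin fluorescence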
HIV Env fusion: inhibitors of HIV Env-mediated cell fusion | HeLa-JRFL Env/CEM21 cell fusion, luciferase | inhibition, % at 12.3 µM | 1.1% of 360,000 active | AID 651610;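 active = mean replicate inhibition score of at least 50 and every replicate individually at or above 50; inconclusive = only one of the two criteria met; inactive = mean below 50 and not all replicates reaching 50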
EWS-Fli inh: EWS/Fli transcriptional activity inhibition. inhibition, % at 12.6 µM. A673 NR0B1-luciferase reporter, viability-normalised. 0.67% of 350,000 active;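 active = mean inhibition of at least 50% after viability correction, with every replicate also passing that limit; inconclusive = mean reaches 50% but only one of two replicates passes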;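 also: firefly luciferase signal divided by Alamar Blue viability fluorescence both relative to DMSO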
PAX8 inh HTS: PAX8 transcriptional activity inhibition | RMG-I TPO-luciferase reporter, SteadyGlo, 24 h | inhibition, % at 12.6 µM | 1.2% of 360,000 active | AID 652154;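 active = mean replicate inhibition at least 60% with every replicate also reaching 60%; inconclusive = only one of the two criteria is met; inactive = mean below 60% and not all replicates reaching 60%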;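 also: luciferase light reporting Pax8 driven TPO promoter activity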
F508del corr: correctors of CFTR F508del function in bronchial epithelial cells | CFBE cells, YFP halide quenching; stimulated with forskolin plus potentiator P3; % fluorescence drop versus neutral controls | 0.36% of 350,000 active | activity (quench increase), % at 7.58 µM;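 active = mean added fluorescence quench of at least 8% versus neutral control, with both replicates also reaching 8%; inconclusive = only one of the mean or replicate conditions met; inactive = mean below 8% and not both replicates reaching 8%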;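 also: cells transiently co-express mutant CFTR-F508del with the halide-sensitive YFP; corrector assay measuring rescue of mutant channel to the surface after 24 h compound exposure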
Each line names hits and unclear results; the compound was inactive in the other large screens; [ ] = remark or other dose.

C[C@H]1CN([C@@H](C)CO)S(=O)(=O)c2ccc(-c3cncnc3)cc2O[C@H]1CN(C)C(=O)CC1CC1	none (no result: PAX8 inh HTS)
O=C(c1cccc(S(=O)(=O)NCc2ccccc2)c1)N1CCN(c2cccc(C(F)(F)F)c2)CC1	HIV Env fusion 61 (no result: FN deposition inh, EWS-Fli inh)
C[C@H](CO)N1C[C@H](C)[C@@H](CN(C)Cc2cncnc2)Oc2cc(C#C[C@@H](C)O)ccc2S1(=O)=O	none
Cc1noc(C)c1S(=O)(=O)N(C)C[C@@H]1OCCCC[C@@H](C)Oc2ccc(NS(=O)(=O)c3ccc(F)cc3)cc2C(=O)N([C@@H](C)CO)C[C@H]1C	none
COc1ccc(-c2cn[nH]c2-c2ccc(OCc3ccc([N+](=O)[O-])cc3)cc2O)cc1	HIV Env fusion 73.0 (no result: PGC1a acetyl inh, F508del corr)
c1coc(CNc2nc(N3CCCCC3)nc3ccccc23)c1	none (no result: FN deposition inh, HIV Env fusion, EWS-Fli inh, PAX8 inh HTS, F508del corr)
COc1cc(NC(=O)c2ccc([N+](=O)[O-])o2)ccc1NC(=O)c1ccco1	PAX8 inh HTS 89.9 (no result: EWS-Fli inh)
COc1ccc(-c2ccc3c(c2)[C@@H]2[C@@H](CCN2S(=O)(=O)c2ccc(OC)cc2)[C@@H](CO)N3C)cc1	PAX8 inh HTS 85 (no result: HIV Env fusion)
CC12CCC(CC1O)C2C(=O)O (stereo unspecified)	F508del corr 8.2 (no result: PGC1a acetyl inh)
CCCC#Cc1cnc2c(c1)C(=O)N([C@H](C)CO)C[C@H](C)[C@@H](CN(C)Cc1ccncc1)O2	none (no result: F508del corr)
O=C(C[C@@H]1CC[C@@H]2[C@H](COC[C@H](O)CN2Cc2ccccc2F)O1)N[C@@H]1CCN(Cc2ccccc2)C1	none (no result: HIV Env fusion)
CCOc1ccc(C(=O)NCC(=O)NNC(=O)c2cc(C)oc2C)cc1OCC	F508del corr 16
C[C@@H]1CCCCO[C@H](CN(C)C(=O)NC2CCCCC2)[C@H](C)CN([C@@H](C)CO)C(=O)c2cc(NC(=O)Nc3ccc4c(c3)OCO4)ccc2O1	none
COc1ccc(/C=N/n2c(=O)[nH]c3c([nH]c4ccc(C)cc43)c2=O)cc1CN1CCOCC1	none (no result: FN deposition inh, HIV Env fusion, PAX8 inh HTS)
CC/C(=C/c1ccccc1)c1cccc2[nH]c3c(OC)cccc3c12	HIV Env fusion 58 (no result: PGC1a acetyl inh)
CS(=O)(=O)N1CC2(C1)[C@@H](c1ccccc1)[C@@H](CO)N2Cc1ccc(F)cc1	none (no result: FN deposition inh, HIV Env fusion, PAX8 inh HTS)
COc1cc2ncnc(NCc3ccccc3)c2cc1OC	none (no result: FN deposition inh, HIV Env fusion, EWS-Fli inh, PAX8 inh HTS, F508del corr)
COc1ccc(OC)c(-c2cc(-c3cccnc3)nc(N)c2C#N)c1	EWS-Fli inh 56, F508del corr 9.0
CCOc1cc2c(c3c1C(c1ccccc1)N(S(=O)(=O)c1ccc(C)cc1)C3)C(=O)C=CC2=O (stereo unspecified)	EWS-Fli inh 62
Cc1onc(-c2c(F)cccc2Cl)c1C(=O)OCC(=O)NC(c1ccccc1)c1ccccc1	HIV Env fusion 93 (no result: FN deposition inh, EWS-Fli inh, PAX8 inh HTS, F508del corr)
COc1ccc2c3c(n(C)c2c1)[C@@H](CO)N(C)CC31CCN(C(=O)Nc2c(C)noc2C)CC1	none (no result: FN deposition inh, HIV Env fusion)
Cc1noc(C)c1S(=O)(=O)Nc1ccc2c(c1)C(=O)N([C@H](C)CO)C[C@@H](C)[C@H](CN(C)Cc1ccc(C(F)(F)F)cc1)OCCCC[C@@H](C)O2	PAX8 inh HTS inconclusive (no result: FN deposition inh, EWS-Fli inh)
COc1ccc(C(NC(=O)C(C)C)c2ccc3cccnc3c2O)cc1 (stereo unspecified)	PAX8 inh HTS inconclusive
COc1ccc(Cl)cc1C(=O)NNC(=O)CCNS(=O)(=O)c1ccccc1	F508del corr 10 (no result: PAX8 inh HTS)
COc1ccccc1CN(C)C[C@H]1OCc2ccccc2-c2c(n(C)c3ccccc23)C(=O)N([C@H](C)CO)C[C@@H]1C	none (no result: PGC1a acetyl inh, HIV Env fusion, EWS-Fli inh, PAX8 inh HTS, F508del corr)
ClC(Cl)(Cl)c1nc2ccccc2n2nncc12	PAX8 inh HTS 86.3 (no result: PGC1a acetyl inh)
CN(C)S(=O)(=O)c1cccc(NC(=O)COc2ccccc2C(=O)Nc2ccccc2)c1	none (no result: HIV Env fusion)
COc1ccc(S(=O)(=O)N[C@@H]2C=C[C@H](CC(=O)N3CCN(c4ccccc4)CC3)O[C@H]2CO)cc1	none (no result: FN deposition inh)
COc1cccc(S(=O)(=O)N(C)C[C@H]2Oc3cc(C4=CCCC4)ccc3S(=O)(=O)N([C@@H](C)CO)C[C@@H]2C)c1	none
Cc1nc(CNS(=O)(=O)c2ccc3c(c2)CCCC3)cs1	HIV Env fusion 60.4 (no result: PGC1a acetyl inh)
OC[C@@H]1[C@H](c2ccc(-c3cccnc3)cc2)[C@@H]2CN(CC3CCOCC3)CCCCN12	none (no result: FN deposition inh, HIV Env fusion)
C[C@H](CO)N1C[C@H](C)[C@H](CN(C)Cc2ccc(C(F)(F)F)cc2)OCCCC[C@H](C)Oc2ccc(NC(=O)Nc3ccc4c(c3)OCO4)cc2C1=O	HIV Env fusion 69[16.7 µM], PAX8 inh HTS 96 (no result: FN deposition inh)
C#CCN(C[C@@H]1[C@@H](OC(=O)NCc2ccccc2F)[C@@H](OC(=O)NCc2ccccc2F)Cn2c(=O)ccc(=O)n21)S(=O)(=O)c1ccc(C)cc1	PGC1a acetyl inh 60, PAX8 inh HTS 105
C[C@H](CO)N1C[C@H](C)[C@H](CN(C)Cc2ccc(C(=O)Nc3ccccc3N)cc2)Oc2ccc(NS(=O)(=O)c3cn(C)cn3)cc2C1=O	none (no result: FN deposition inh, HIV Env fusion, PAX8 inh HTS)
CO[C@H]1CN(C)C(=O)c2cc(NC(=O)c3ccccc3)ccc2OC[C@@H](C)NC[C@H]1C	none
C[C@@H]1CCCCO[C@@H](CN(C)Cc2ccc(C(F)(F)F)cc2)[C@H](C)CN([C@H](C)CO)C(=O)c2cc(NS(=O)(=O)c3ccc(Cl)cc3)ccc2O1	HIV Env fusion 61[16.7 µM], PAX8 inh HTS 103
C[C@H](CO)N1C[C@H](C)[C@H](CN(C)C(=O)Nc2ccc(F)cc2)Oc2ncc(C#Cc3cccc(F)c3)cc2C1=O	none (no result: PAX8 inh HTS)
CC(C)NC(=O)N(C)C[C@H]1Oc2c(NC(=O)Cn3cnnn3)cccc2C(=O)N([C@H](C)CO)C[C@@H]1C	none (no result: PGC1a acetyl inh, HIV Env fusion, EWS-Fli inh, PAX8 inh HTS, F508del corr)
C=CCn1c(SCC(=O)NCc2ccc3c(c2)OCO3)nc2scc(-c3ccccc3)c2c1=O	HIV Env fusion 119 (no result: EWS-Fli inh, F508del corr)
Cc1ccc(S(=O)(=O)Nc2ccc3c(c2)C(=O)N([C@@H](C)CO)C[C@@H](C)[C@H](CN(C)Cc2ccc(C(F)(F)F)cc2)OCCCC[C@@H](C)O3)cc1	HIV Env fusion 108[16.7 µM], PAX8 inh HTS 108
CN1C(=O)c2cc(NC(=O)NC3CCCC3)ccc2OC[C@@H]2O[C@H](CC(=O)NC3CCC3)CC[C@@H]21	HIV Env fusion 71[16.7 µM]
Cc1cc(CSc2ccccc2)ccc1NC(=O)c1ccc(CN2CCOCC2)cc1	HIV Env fusion 68.3 (no result: PGC1a acetyl inh, EWS-Fli inh, F508del corr)
C[C@@H]1CN([C@@H](C)CO)C(=O)Cc2cc(NC(=O)NC3CCCCC3)ccc2O[C@H]1CN(C)Cc1ccc(-c2ccccc2)cc1	PAX8 inh HTS 79 (no result: FN deposition inh)
Cc1nn(C)c(C)c1NC(=O)CSc1nc(C2CC2)nc2c1cnn2-c1ccccc1	HIV Env fusion 57 (no result: EWS-Fli inh, F508del corr)
COc1ccc(C)cc1NC(=O)C1CCCN(S(=O)(=O)c2cccc3nonc23)C1 (stereo unspecified)	PAX8 inh HTS 141 (no result: PGC1a acetyl inh, HIV Env fusion)
CC1(C)Cc2c(c(-c3ccco3)nc3sc4c(NCCN5CCOCC5)ncnc4c23)CO1	F508del corr 9.7 (no result: PGC1a acetyl inh)
OC[C@H]1CC[C@@H]2O[C@H](CCc3ccc(C#CCc4ccccc4)cc3)[C@H](n3cc(-c4ccccc4)nn3)C[C@@H]2O1	none (no result: FN deposition inh, HIV Env fusion)
COc1cccc(C#Cc2ccc([C@@H]3[C@@H](CO)N(C(=O)C4CCCC4)[C@H]3C#N)cc2)c1	none (no result: PGC1a acetyl inh, HIV Env fusion, PAX8 inh HTS)
